From the EternaBench riboswitch data

Columns and labels:
[1] = tested on: MS2 coat protein; experiment: apparent Kd, MS2 coat protein; higher = weaker binding; RNA-MaP array
In short: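 Incubations were done at room temperature with fluorescently labeled MS2 coat protein at 1.5 nM to 3 μM and designed RNAs transcribed on an Illumina sequencing chip from sequenced DNA templates, with or without input ligand. Apparent Kd is the median of binding curves fitted for each cluster. Designs with fewer than 10 measured clusters were excluded.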

[2] = tested on: MS2 coat protein; experiment: apparent Kd, MS2 coat protein; higher = weaker binding; RNA-MaP array; FMN 200 µM where present
In short: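 The apparent Kd is the median of filtered binding-curve fits, one per cluster, to green signal normalised to red-channel RNA signal and control-cluster median Fmax. The clusters were on Illumina sequencing chips, and stalled E. coli RNA polymerase had transcribed the designs on them. Titration used SNAP-549-labelled MS2 coat protein from 0.7 or 1.5 nM, doubling to 3 µM, without and then with constant ligand, in 100 mM Tris-HCl pH 7.5, 80 mM KCl, 4 mM MgCl2, BSA, DTT, yeast tRNA and Tween-20.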

[3] = designed as: OFF switch for flavin mononucleotide, no ligand
[4] = ligand present: flavin mononucleotide, designed as: OFF switch for flavin mononucleotide
[5] = designed as: ON switch for flavin mononucleotide, no ligand
[6] = ligand present: flavin mononucleotide, designed as: ON switch for flavin mononucleotide

Row | Sequence | apparent Kd [2, 3] [nM] | apparent Kd [2, 4] [nM] | apparent Kd [2, 5] [nM] | apparent Kd [2, 6] [nM] | also measured
1 | CUAGAACAUGAGGAUCACCCAUGUCAGGAUAUUCUUGGAUGCAUCCAAGCGAAAACAAGAAGAAGGGACGUAUA | – | – | – | – | apparent Kd [1, 3]: 10.8 nM; apparent Kd [1, 4]: 10.4 nM
2 | ACACAAACAGAAGGAUAUUUCACCAACAAGUCGAAAGAAGGUCUAGUACAUGAGGAUCACCCAUGUCUCAGUACAUCGCCGGUU | – | – | – | – | apparent Kd [1, 3]: 33.7 nM; apparent Kd [1, 4]: 30.9 nM
3 | UUGGUUGGGAAAACGAUUUGCACAUGAGGAUCACCCAUGUCGAAGGAUAUGUGGCGCUGUUUGCGACAGAAGGUCGACCUCGCC | – | – | – | – | apparent Kd [1, 5]: 15.5 nM; apparent Kd [1, 6]: 14.9 nM
4 | UGUCGCAGGUUAGAUACCAGCGAGGCGCGGGUAAAUGUUCACAUGAGGAUCACCCAUGUUCGCCCUUGGCAGCUAGUAGGCAUAA | – | – | – | – | apparent Kd ([1]; designed as: OFF switch for theophylline, no ligand): 24.2 nM; apparent Kd ([1]; ligand present: theophylline, designed as: OFF switch for theophylline): 100 nM
5 | UUAUAUCUUUAGGAUAUGCUGUGUCGGCAACUAGCAGAAGGAAAGACAUGAGGAUCACCCAUGUUGGUGCGUUC | – | – | – | – | apparent Kd [1, 3]: 58.8 nM; apparent Kd [1, 4]: 249 nM
6 | AAAGUGUCAGGAUAUACAUGAGGAUCACCCAUGUAUCUUUUUGAUCGUAGGGUGCACCGUAGAAGGGACACUCC | 27.4 | 37.1 | – | – | –
7 | UGUAUUAAUGGAGGAUAUCGAUAUCAAACAUGAGGAUCACCCAUGUUGAGGAUCACCCAUGUCCAUGAGAAGGCCGGCGUACUU | – | – | 34.4 | 32.8 | –
8 | GUAUUUGAAGUAAGGAUAUGCCUCUGGAAACGGAGGUAGAAGGUACAUGAGGAUCACCCAUGUUUCUCUUUUGG | 16 | 23.3 | – | – | –
9 | GAGGAACAUGAGGAUCACCCAUGUGAGGAUAUGCAUAGUGAGGUAGUAGACGUUGAAUGCAGAAGGUACACUGA | 47.6 | 34.3 | – | – | –
10 | UCCAGAUCGCGAGGUAGGAGUAGCAGAAGGCGACCGGUGCCAGAUGACAUGAGGAUCACCCAUGUCGAGGAUAUGCUACAGAAU | 6.49 | 13.2 | – | – | –
11 | CGAAAUGAUAGAGGAUAUGUUAUACAUGAGGAUCACCCAUGUUUAAUGGGAUUAAUAAAUAUCUUACAGAAGGCUAUUCAAUCG | 32 | 20.7 | – | – | –
12 | GGACGUCACAUUAACAUGAGGAUCACCCAUGUCUCUUGACAUGAGGAUAUGGAUCCUAAUUGGAUCCAGAAGGCAUGGACGUCC | – | – | 1220 | 97.2 | –
13 | GAGUGACAUGAGGAUCACCCAUGUGAGGAUAUCGGACGGACCAAAUUAACAAUUUUUGCGAGAAGGCACAUCGG | 59.5 | 72.4 | – | – | –
14 | GGAGAACAUGAGGAUCACCCAUGUGGAUGGGCGCUAGGAUAUGCGAGAGGGUGAAGAGAAGCAGAAGGAGUGGAUA | – | – | 141 | 142 | –
15 | UUCGAGCCAAGGCUCGCGAGUACACAGGAUAUGAAAAGUCACAUGAGGAUCACCCAUGUCCAAAAUCAGAAGGGUGAGACUAAG | – | – | 520 | 101 | –
16 | GCACGGUAAGUGAGGAUAUACCUCUGGAUACAGAGGUAGAAGGCACAUGAGGAUCACCCAUGUCCAAGCCGUGC | 23.7 | 103 | – | – | –
17 | GGUACUAUCACAGGAUAUGCUUUCCUUUGGGAAGCAGAAGGGUGUAACAUGAGGAUCACCCAUGUGGUGCCCGGGCGUGAGCCC | – | – | 51.7 | 14.8 | –
18 | GGUUGGUAUUACAACGGCCUGAGGGAGGAUAUACAAGGCCGGCGUCGCACAUGAGGAUCACCCAUGUAGAAGGCCCAAGGCCUG | 6.97 | 12 | – | – | –
19 | AAGAAGUCAGGAUAUGCUGCUCGUCACUUGCGUGAUGAGUAGCAGAAGGGACAUGAGGAUCACCCAUGUAAAGG | 164 | 356 | – | – | –
20 | UAUGUUGUUGUGAGGAUAUACUUAGUUUGACCGUAGUAGAAGGCACAUGAGGAUCACCCAUGUAGAUGCUUGGU | 5.75 | 10.8 | – | – | –
21 | AGCUAGUACCGAGGAUAUACAUACAUGAGGAUCACCCAUGUAUACAUGAAUUUAUGAGACUACAUGUAGAAGGCGGUACUAGCA | – | – | 58.9 | 15.9 | –
22 | UGGUACUAGGGAGGAUAUGGGAAGAUACAUGAGGAUCACCCAUGUUUAAGAAGGCCGAGAGGCAACUAGAAGGCCCUAGUACCU | – | – | 396 | 16 | –
23 | CGGUCGAUGUAAGGAUAUCGACUGGAAUACAGUCGAGAAGGUACAUGAGGAUCACCCAUGUAAUCCUAAUAAUAAUAACGACCG | 11.1 | 17.4 | – | – | –
24 | GGGUACAUCGGAGGAUAUCAUGUAAAUACAUGAGGAUCACCCAUGUCGAUGGAGGCAUCGGAGAUUGAGAAGGCCGAUGUACCG | – | – | 566 | 17.6 | –
25 | GGCUGUCUCGCAGGAUAUGCUGAUCAGAAACUAGCAGAAGGGUGAUCCAGUCGAGGUUUGACAUGAGGAUCACCCAUGUGGAGU | – | – | 29.4 | 55.8 | –
26 | CGCUAGCGAAUAGUAAUAAAAGUACAGGAUAUGUUACAUGAGGAUCACCCAUGUAUUGGGUAAGAACAGAAGGGUACGCUAGCG | 136 | 97.8 | – | – | –
